# Measurements reported in ChEMBL document CHEMBL1240384, “Inhibition of Porphyromonas gingivalis biofilm by oxantel” (2010).
# Values joined by “and” are separate entries in the source; they are usually repeats but may differ in a detail not shown here. Equal entries are not always repeated. Active and inactive are the calls of the source. The rule behind the calls is not given here.
# Key:
# Assay type in all cases: functional
# Porphyromonas gingivalis [1] = assay: Antimicrobial activity against Porphyromonas gingivalis assessed as reduction in surface area of substratum occupied by cells at 12.5 uM after 18 hrs; set-up: scale not given: the % may be the effect or the level left
# In short: (§1)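 Three-channel flow cell inoculated with 1 ml of exponential ATCC 33277 culture at 5 × 10^8 cells/ml, left 1 h, then fed 0.2 ml/min of 5×-diluted supplemented brain heart infusion. At 18 h, 1 ml of 12.5 or 125 μM compound in sterile water (water control) was injected per channel for 30 min, followed by a 10 min medium wash. BacLight in situ, CLSM (63×, 2 μm sections, 488/568 nm), five random images per replicate, COMSTAT analysis; mean ± SD of three biological replicates.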
# Porphyromonas gingivalis [2] = assay: Antimicrobial activity against Porphyromonas gingivalis assessed as reduction in biovolume at 12.5 uM after 18 hrs; in short: as §1
# Porphyromonas gingivalis [3] = assay: Antimicrobial activity against Porphyromonas gingivalis assessed as reduction in average number of microcolonies at 12.5 uM after 18 hrs; in short: as §1
# Porphyromonas gingivalis [4] = assay: Antimicrobial activity against Porphyromonas gingivalis assessed as reduction in average number of microcolony area at 12.5 uM after 18 hrs; in short: as §1
# Porphyromonas gingivalis [5] = assay: Antimicrobial activity against Porphyromonas gingivalis assessed as surface area/biovolume ratio at 12.5 uM after 18 hrs; in short: as §1
# Porphyromonas gingivalis [6] = assay: Antimicrobial activity against Porphyromonas gingivalis assessed as reduction in thickness of biofilm at 12.5 uM after 18 hrs; in short: as §1
# Porphyromonas gingivalis [7] = assay: Antimicrobial activity against Porphyromonas gingivalis W50
# In short: (§2)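 Planktonic growth of P. gingivalis ATCC 33277 (fimbriated) and W50 (afimbriated) in 96-well plates, starting inoculum ~5.0 × 10^7 CFU per well. MIC determined, and mean generation time measured with DMSO alone or with drug at 31.25 and 62.5 μM. MGT differences were tested at P < 0.05.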
# Porphyromonas gingivalis [8] = assay: Antimicrobial activity against Porphyromonas gingivalis W50 assessed as mean generation time at 62.5 uM; in short: as §2
# Porphyromonas gingivalis [9] = assay: Antimicrobial activity against Porphyromonas gingivalis W50 assessed as mean generation time at 31.25 uM; in short: as §2
# Porphyromonas gingivalis [10] = assay: Antimicrobial activity against Porphyromonas gingivalis ATCC 33277 assessed as mean generation time at 62.5 uM; in short: as §2
# Porphyromonas gingivalis [11] = assay: Antimicrobial activity against Porphyromonas gingivalis ATCC 33277 assessed as reduction of biofilm formation after 24 hrs
# In short: (§3)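 Static 96-well biofilm model with P. gingivalis ATCC 33277, grown 24 h with drug. Biofilm mass was quantified by crystal violet. Results are means of 12 replicates, compared with untreated and DMSO controls by one-way ANOVA with Scheffe multiple comparison.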
# Porphyromonas gingivalis [12] = assay: Antimicrobial activity against Porphyromonas gingivalis ATCC 33277 assessed as reduction of biofilm formation at 0.1 uM after 24 hrs; in short: as §3
# Porphyromonas gingivalis [13] = assay: Antimicrobial activity against Porphyromonas gingivalis ATCC 33277 assessed as thickness of biofilm at 12.5 uM after 18 hrs by confocal laser scanning microscopy; in short: as §1
# Porphyromonas gingivalis [14] = assay: Antimicrobial activity against Porphyromonas gingivalis assessed as reduction in surface area of substratum occupied by cells at 125 uM after 18 hrs; set-up: scale not given: the % may be the effect or the level left; in short: as §1
# Porphyromonas gingivalis [15] = assay: Antimicrobial activity against Porphyromonas gingivalis ATCC 33277 assessed as reduction of biofilm formation at 125 uM after 24 hrs; in short: as §3
# Porphyromonas gingivalis [16] = assay: Antimicrobial activity against Porphyromonas gingivalis ATCC 33277; in short: as §2
# Porphyromonas gingivalis [17] = assay: Antimicrobial activity against Porphyromonas gingivalis ATCC 33277 assessed as thickness of biofilm at 125 uM after 18 hrs by confocal laser scanning microscopy; in short: as §1
# Porphyromonas gingivalis [18] = assay: Antimicrobial activity against Porphyromonas gingivalis ATCC 33277 assessed as mean generation time at 31.25 uM; in short: as §2
Compound,Activity (Porphyromonas gingivalis [1]) [%],Activity (Porphyromonas gingivalis [2]) [µm3/µm2],Activity (Porphyromonas gingivalis [3]) [count],Activity (Porphyromonas gingivalis [4]) [µm2],Activity (Porphyromonas gingivalis [5]) [µm2/µm3],Activity (Porphyromonas gingivalis [6]) [µm],MIC (Porphyromonas gingivalis [7]) [µM],Activity (Porphyromonas gingivalis [8]) [h],Activity (Porphyromonas gingivalis [9]) [h],Activity (Porphyromonas gingivalis [10]) [h],Activity (Porphyromonas gingivalis [11]),Activity (Porphyromonas gingivalis [12]),Activity (Porphyromonas gingivalis [13]),Activity (Porphyromonas gingivalis [14]),Activity (Porphyromonas gingivalis [15]),MIC (Porphyromonas gingivalis [16]) [µM],Activity (Porphyromonas gingivalis [17]),Activity (Porphyromonas gingivalis [18]) [h]
Cc1ncc([N+](=O)[O-])n1CCO [METRONIDAZOLE],27.4,2.19,23.7,102,1.63,2.17,,,,,,,,,,,,
Cc1ccsc1/C=C/C1=NCCCN1C [MORANTEL],,,,,,,2800,11.3,11,,,,,,,,,
CN1CCCN=C1/C=C/c1cccc(O)c1 [OXANTEL],33.2,1.44,18.3,124,2.31,0.83,112,23.8,19.2,24,Dose-dependent effect,Active,Active,23.8% and 27%,Active,125,Active,10
c1ccc2[nH]c(-c3cscn3)nc2c1 [THIABENDAZOLE],,,,,,,> 3000,6.2,6.8,,,,,,,,,
